Experimental data: ChEMBL document CHEMBL1133614, “Novel radiotracers for imaging the serotonin transporter by positron emission tomography: synthesis, radiosynthesis, and in vitro and ex vivo evaluation of (11)C-labeled 2-(phenylthio)araalkylamines” (J Med Chem, 2000)

Tests used:
[1] = biological target: Sodium-dependent serotonin transporter (Homo sapiens, UniProt P31645); test: In vitro binding affinity on cloned Serotonin transporter
Outline: (§1)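 Competition binding in triplicate on membranes from cloned human transporters. Radioligands: SERT [3H]paroxetine 0.2 nM with 10.3 µg protein, NET [3H]nisoxetine 1.0 nM with 16.9 µg, DAT [3H]WIN 35,428 1.0 nM with 6.2 µg. Buffer 50 mM Tris-Cl pH 7.4 with 150 mM NaCl/5 mM KCl (SERT, NET) or 100 mM NaCl (DAT). Incubated 40 min at 37 °C, then filtered on PEI-soaked GF/B filters. Nonspecific binding set with duloxetine 1 µM (SERT), desipramine 10 µM (NET) or nomifensine 10 µM (DAT). IC50 from nonlinear fit; Ki by Cheng-Prusoff.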

[2] = species: Rattus norvegicus; test: Biodistribution of radioactivity in rat hippocampus upon Tail-Vein injection of [11C]-labeled compound after 30 min; format: ADME, organism-based; conditions: in vivo, iv, 0.5 h
[3] = species: Rattus norvegicus; test: Biodistribution of radioactivity in rat thalamus upon Tail-Vein injection of [11C]-labeled compound after 5 min; format: ADME, organism-based; conditions: in vivo, iv
[4] = Half-life of washout rate of radioactivity from the cerebellum.; format: ADME, tissue-based
Outline: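 Rats received the 11C tracer by tail vein (3-30 MBq, 350-450 ng, buffered saline), 3 per time point. Cerebellar radioactivity (%ID/g) was followed over time after injection, and the half-life of its washout was derived from that time course.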

[5] = species: Rattus norvegicus; test: Biodistribution of radioactivity in rat thalamus upon Tail-Vein injection of [11C]-labeled compound after 30 min; format: ADME, organism-based; conditions: in vivo, iv, 0.5 h
[6] = species: Rattus norvegicus; test: Biodistribution of radioactivity in rat cerebellum upon Tail-Vein injection of [11C]-labeled compound after 30 min; format: ADME, organism-based; conditions: in vivo, iv, 0.5 h
[7] = species: Rattus norvegicus; test: Biodistribution of radioactivity in rat cortex upon Tail-Vein injection of [11C]-labeled compound after 60 min; format: ADME, organism-based; conditions: in vivo, iv, 1 h
[8] = species: Rattus norvegicus; test: Biodistribution of radioactivity in rat striatum upon Tail-Vein injection of [11C]-labeled compound after 30 min; format: ADME, organism-based; conditions: in vivo, iv, 0.5 h
[9] = species: Rattus norvegicus; test: Biodistribution of radioactivity in rat cortex upon Tail-Vein injection of [11C]-labeled compound after 30 min; format: ADME, organism-based; conditions: in vivo, iv, 0.5 h
[10] = species: Rattus norvegicus; test: Biodistribution of radioactivity in rat striatum upon Tail-Vein injection of [11C]-labeled compound after 60 min; format: ADME, organism-based; conditions: in vivo, iv, 1 h
[11] = species: Rattus norvegicus; test: Biodistribution of radioactivity in rat hippocampus upon Tail-Vein injection of [11C]-labeled compound after 60 min; format: ADME, organism-based; conditions: in vivo, iv, 1 h
[12] = biological target: Sodium-dependent noradrenaline transporter (Homo sapiens, UniProt P23975); test: In vitro binding affinity on cloned Norepinephrine transporter
Sodium-dependent noradrenaline transporter, sequence (P23975 whole entry): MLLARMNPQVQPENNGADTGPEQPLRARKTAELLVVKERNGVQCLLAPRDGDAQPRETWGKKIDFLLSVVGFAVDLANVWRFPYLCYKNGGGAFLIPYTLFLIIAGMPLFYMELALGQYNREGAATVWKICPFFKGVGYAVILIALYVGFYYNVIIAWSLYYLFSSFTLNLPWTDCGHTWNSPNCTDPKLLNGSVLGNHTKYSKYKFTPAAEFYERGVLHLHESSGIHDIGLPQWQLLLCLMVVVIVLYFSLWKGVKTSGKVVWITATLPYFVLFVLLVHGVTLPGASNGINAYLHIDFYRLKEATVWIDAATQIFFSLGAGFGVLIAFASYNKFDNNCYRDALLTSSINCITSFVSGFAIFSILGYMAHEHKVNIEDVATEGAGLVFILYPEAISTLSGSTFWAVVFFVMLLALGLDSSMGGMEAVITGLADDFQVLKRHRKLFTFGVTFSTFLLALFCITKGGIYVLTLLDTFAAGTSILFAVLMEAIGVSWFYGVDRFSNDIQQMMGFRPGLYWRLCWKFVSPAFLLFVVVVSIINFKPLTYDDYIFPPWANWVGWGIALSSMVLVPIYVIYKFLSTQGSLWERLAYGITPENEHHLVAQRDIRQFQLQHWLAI
Outline: as §1, with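 “transporters.” for “transporters. Radioligands: SERT [3H]paroxetine 0.2 nM with 10.3 µg protein, NET [3H]nisoxetine 1.0 nM with 16.9 µg, DAT [3H]WIN 35,428 1.0 nM with 6.2 µg.”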

[13] = species: Rattus norvegicus; test: Biodistribution of radioactivity in rat hypothalamus upon Tail-Vein injection of [11C]-labeled compound after 30 min; format: ADME, organism-based; conditions: in vivo, iv, 0.5 h
[14] = species: Rattus norvegicus; test: Biodistribution of radioactivity in rat thalamus upon Tail-Vein injection of [11C]-labeled compound after 60 min; format: ADME, organism-based; conditions: in vivo, iv, 1 h
[15] = species: Rattus norvegicus; test: Biodistribution of radioactivity in rat hypothalamus upon Tail-Vein injection of [11C]-labeled compound after 15 min; format: ADME, organism-based; conditions: in vivo, iv, 0.25 h
[16] = species: Rattus norvegicus; test: Biodistribution of radioactivity in rat striatum upon Tail-Vein injection of [11C]-labeled compound after 15 min; format: ADME, organism-based; conditions: in vivo, iv, 0.25 h
[17] = species: Rattus norvegicus; test: Biodistribution of radioactivity in rat blood upon Tail-Vein injection of [11C]-labeled compound after 5 min; format: ADME, organism-based; conditions: in vivo, iv
[18] = species: Rattus norvegicus; test: Biodistribution of radioactivity in rat hippocampus upon Tail-Vein injection of [11C]-labeled compound after 5 min; format: ADME, organism-based; conditions: in vivo, iv
[19] = species: Rattus norvegicus; test: Biodistribution of radioactivity in rat hippocampus upon Tail-Vein injection of [11C]-labeled compound after 15 min; format: ADME, organism-based; conditions: in vivo, iv, 0.25 h
[20] = species: Rattus norvegicus; test: Biodistribution of radioactivity in rat striatum upon Tail-Vein injection of [11C]-labeled compound after 5 min; format: ADME, organism-based; conditions: in vivo, iv
[21] = Log P at pH 7.4; format: physicochemical; conditions: buffer
Outline: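 Partition of the radiolabelled compound between 1-octanol and 0.02 M phosphate buffer at pH 7.4.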

[22] = species: Rattus norvegicus; test: Biodistribution of radioactivity in rat hypothalamus upon Tail-Vein injection of [11C]-labeled compound after 5 min; format: ADME, organism-based; conditions: in vivo, iv
[23] = species: Rattus norvegicus; test: Biodistribution of radioactivity in rat blood upon Tail-Vein injection of [11C]-labeled compound after 30 min upon; format: ADME, organism-based; conditions: in vivo, iv, 0.5 h
[24] = species: Rattus norvegicus; test: Biodistribution of radioactivity in rat cortex upon Tail-Vein injection of [11C]-labeled compound after 15 min; format: ADME, organism-based; conditions: in vivo, iv, 0.25 h
[25] = species: Rattus norvegicus; test: Biodistribution of radioactivity in rat cerebellum upon Tail-Vein injection of [11C]-labeled compound after 60 min; format: ADME, organism-based; conditions: in vivo, iv, 1 h
[26] = species: Rattus norvegicus; test: Biodistribution of radioactivity in rat blood upon Tail-Vein injection of [11C]-labeled compound after 60 min; format: ADME, organism-based; conditions: in vivo, iv, 1 h
[27] = species: Rattus norvegicus; test: Biodistribution of radioactivity in rat cerebellum upon Tail-Vein injection of [11C]-labeled compound after 5 min; format: ADME, organism-based; conditions: in vivo, iv
[28] = biological target: Sodium-dependent dopamine transporter (Homo sapiens, UniProt Q01959); test: In vitro binding affinity on cloned Dopamine transporter; outline: as §1
Sodium-dependent dopamine transporter, sequence (Q01959 whole entry): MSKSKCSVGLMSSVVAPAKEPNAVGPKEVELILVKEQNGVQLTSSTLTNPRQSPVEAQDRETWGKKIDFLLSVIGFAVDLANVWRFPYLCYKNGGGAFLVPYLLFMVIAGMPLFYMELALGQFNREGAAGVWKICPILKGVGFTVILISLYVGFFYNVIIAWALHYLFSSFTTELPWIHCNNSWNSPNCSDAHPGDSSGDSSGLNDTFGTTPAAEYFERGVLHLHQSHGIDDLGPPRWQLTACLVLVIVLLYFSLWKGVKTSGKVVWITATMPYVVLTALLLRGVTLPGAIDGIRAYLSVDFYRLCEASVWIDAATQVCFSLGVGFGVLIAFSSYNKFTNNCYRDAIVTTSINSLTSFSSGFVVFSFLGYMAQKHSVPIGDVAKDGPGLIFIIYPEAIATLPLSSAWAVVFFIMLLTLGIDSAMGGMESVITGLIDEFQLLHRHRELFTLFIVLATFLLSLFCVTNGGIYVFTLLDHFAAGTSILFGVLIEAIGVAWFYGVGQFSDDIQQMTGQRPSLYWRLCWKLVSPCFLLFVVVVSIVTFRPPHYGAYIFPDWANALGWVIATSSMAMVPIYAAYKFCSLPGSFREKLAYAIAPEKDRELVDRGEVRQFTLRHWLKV

[29] = species: Rattus norvegicus; test: Biodistribution of radioactivity in rat thalamus upon Tail-Vein injection of [11C]-labeled compound after 15 min; format: ADME, organism-based; conditions: in vivo, iv, 0.25 h
[30] = species: Rattus norvegicus; test: Biodistribution of radioactivity in rat blood upon Tail-Vein injection of [11C]-labeled compound after 15 min; format: ADME, organism-based; conditions: in vivo, iv, 0.25 h
[31] = species: Rattus norvegicus; test: Biodistribution of radioactivity in rat hypothalamus upon Tail-Vein injection of [11C]-labeled compound after 60 min; format: ADME, organism-based; conditions: in vivo, iv, 1 h
[32] = species: Rattus norvegicus; test: Biodistribution of radioactivity in rat cortex upon Tail-Vein injection of [11C]-labeled compound after 5 min; format: ADME, organism-based; conditions: in vivo, iv
[33] = species: Rattus norvegicus; test: Biodistribution of radioactivity in rat cerebellum upon Tail-Vein injection of [11C]-labeled compound after 15 min; format: ADME, organism-based; conditions: in vivo, iv, 0.25 h
[34] = species: Rattus norvegicus; test: Biodistribution of radioactivity in rat cerebellum upon Tail-Vein injection of [11C]-labeled compound after 45 min; format: ADME, organism-based; conditions: in vivo, iv, 0.75 h
[35] = species: Rattus norvegicus; test: Biodistribution of radioactivity in rat thalamus upon Tail-Vein injection of [11C]-labeled compound after 45 min; format: ADME, organism-based; conditions: in vivo, iv, 0.75 h
[36] = species: Rattus norvegicus; test: Biodistribution of radioactivity in rat hippocampus upon Tail-Vein injection of [11C]-labeled compound after 45 min; format: ADME, organism-based; conditions: in vivo, iv, 0.75 h
[37] = species: Rattus norvegicus; test: Biodistribution of radioactivity in rat blood upon Tail-Vein injection of [11C]-labeled compound after 30 min; format: ADME, organism-based; conditions: in vivo, iv, 0.5 h
[38] = species: Rattus norvegicus; test: Biodistribution of radioactivity in rat blood upon Tail-Vein injection of [11C]-labeled compound after 45 min; format: ADME, organism-based; conditions: in vivo, iv, 0.75 h
[39] = species: Rattus norvegicus; test: Biodistribution of radioactivity in rat hypothalamus upon Tail-Vein injection of [11C]-labeled compound after 45 min; format: ADME, organism-based; conditions: in vivo, iv, 0.75 h
[40] = species: Rattus norvegicus; test: Biodistribution of radioactivity in rat cortex upon Tail-Vein injection of [11C]-labeled compound after 45 min; format: ADME, organism-based; conditions: in vivo, iv, 0.75 h
[41] = species: Rattus norvegicus; test: Biodistribution of radioactivity in rat striatum upon Tail-Vein injection of [11C]-labeled compound after 45 min; format: ADME, organism-based; conditions: in vivo, iv, 0.75 h

Sodium-dependent serotonin transporter, sequence (P31645 whole entry): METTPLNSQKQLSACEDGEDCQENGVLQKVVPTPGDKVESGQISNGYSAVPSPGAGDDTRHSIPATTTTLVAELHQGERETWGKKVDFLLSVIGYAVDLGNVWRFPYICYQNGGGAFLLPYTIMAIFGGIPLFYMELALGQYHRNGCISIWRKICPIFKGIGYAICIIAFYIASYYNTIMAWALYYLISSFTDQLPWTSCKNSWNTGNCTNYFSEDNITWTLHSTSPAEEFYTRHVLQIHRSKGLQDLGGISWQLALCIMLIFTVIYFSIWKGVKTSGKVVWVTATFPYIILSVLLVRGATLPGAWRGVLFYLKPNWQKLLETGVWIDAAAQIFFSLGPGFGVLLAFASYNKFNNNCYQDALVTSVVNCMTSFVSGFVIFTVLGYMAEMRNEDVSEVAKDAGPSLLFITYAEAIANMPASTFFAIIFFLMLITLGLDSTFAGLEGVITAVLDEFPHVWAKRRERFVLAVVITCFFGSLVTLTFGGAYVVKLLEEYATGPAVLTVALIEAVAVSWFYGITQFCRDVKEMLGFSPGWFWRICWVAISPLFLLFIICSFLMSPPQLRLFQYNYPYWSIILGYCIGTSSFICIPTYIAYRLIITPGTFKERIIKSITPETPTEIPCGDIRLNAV

Row | Ki [1] | ID/g [2] | ID/g [3] | T1/2 [4] | ID/g [5] | ID/g [6] | ID/g [7] | ID/g [8] | ID/g [9] | ID/g [10] | ID/g [11] | ID/g [13] | ID/g [14] | ID/g [15] | ID/g [16] | ID/g [17] | ID/g [18] | ID/g [19] | ID/g [20] | ID/g [22] | Structure (SMILES) | further results
1 | 0.33 nM | 0.88% | 1.07% | 32.3 min | 1.07% | 0.47% | 0.69% | 0.99% | 0.98% | 0.72% | 0.75% | 1.23% | 0.89% | 1.17% | 1.02% | 0.35% | 0.92% | 0.91% | 1.05% | 1.02% | CN(C)Cc1ccccc1Sc1ccc(C(F)(F)F)cc1N | Ki [12]: 1200 nM; logD ([21]; read-out: logD): 3.77; ID/g [23]: 0.21%; ID/g [24]: 1.06%; ID/g [25]: 0.28%; ID/g [26]: 0.12%; ID/g [27]: 0.92%; Ki [28]: 2040 nM; ID/g [29]: 1.06%; ID/g [30]: 0.21%; ID/g [31]: 0.99%; ID/g [32]: 1.09%; ID/g [33]: 0.7%
2 | 1.89 nM | 0.74% | 1.12% | 18.8 min | 0.83% | 0.27% | 0.36% | 0.76% | 0.7% | 0.38% | 0.38% | 1.08% | 0.48% | 1.31% | 1.07% | 0.3% | 1.09% | 0.98% | 1.19% | 1.22% | COc1ccc(Sc2ccccc2CN(C)C)c(N)c1 | ID/g [34]: 0.2%; Ki [12]: 1990 nM; ID/g [35]: 0.71%; ID/g [36]: 0.56%; ID/g [37]: 0.13%; ID/g [38]: 0.1%; ID/g [39]: 0.89%; logD ([21]; read-out: logD): 2.83; ID/g [40]: 0.54%; ID/g [24]: 1.11%; ID/g [25]: 0.1%; ID/g [26]: 0.07%; ID/g [27]: 0.8%; Ki [28]: 2650 nM; ID/g [29]: 1.13%; ID/g [41]: 0.58%; ID/g [30]: 0.17%; ID/g [31]: 0.63%; ID/g [32]: 1.37%; ID/g [33]: 0.52%
3 | 0.27 nM | 1.04% | 1.43% | 25.4 min | 1.65% | 0.47% | 0.73% | 1.17% | 1.14% | 0.79% | 0.74% | 1.47% | 1.24% | 1.48% | 1.34% | 0.39% | 1.06% | 1.12% | 1.36% | 1.36% | CN(C)Cc1ccccc1Sc1ccc(Cl)cc1N | Ki [12]: 230 nM; logD ([21]; read-out: logD): 3.55; ID/g [23]: 0.14%; ID/g [24]: 1.33%; ID/g [25]: 0.23%; ID/g [26]: 0.08%; ID/g [27]: 1.03%; Ki [28]: 115 nM; ID/g [29]: 1.54%; ID/g [30]: 0.28%; ID/g [31]: 1.19%; ID/g [32]: 1.39%; ID/g [33]: 0.75%
4 | 1.1 nM | 0.72% | 1.15% | 15.6 min | 0.8% | 0.27% | 0.32% | 0.77% | 0.74% | 0.35% | 0.35% | 1.02% | 0.49% | 1.39% | 1.24% | 0.58% | 1.13% | 1.06% | 1.24% | 1.25% | CN(C)Cc1ccccc1Sc1ccc(C#N)cc1N [DASB] | ID/g [34]: 0.13%; ID/g [35]: 0.64%; ID/g [36]: 0.49%; ID/g [37]: 0.22%; ID/g [38]: 0.1%; ID/g [39]: 0.8%; logD [21]: 2.707; ID/g [40]: 0.48%; ID/g [24]: 1.29%; ID/g [25]: 0.07%; ID/g [26]: 0.06%; ID/g [27]: 0.76%; Ki [28]: 1420 nM; ID/g [29]: 1.21%; ID/g [41]: 0.55%; ID/g [30]: 0.31%; ID/g [31]: 0.62%; ID/g [32]: 1.46%; ID/g [33]: 0.54%
